Experimental data as given in ChEMBL document CHEMBL2384906, “Biological activity, design, synthesis and structure activity relationship of some novel derivatives of curcumin containing sulfonamides” (Eur J Med Chem, 2013).
≈ marks a conversion by molar mass, not a printed value. Calls of active or inactive are those of the source. No cut-off for these calls is given here.

How the values were obtained:
Mus musculus = assay: Antiinflammatory activity in mouse assessed as inhibition of carrageenan-induced increase in paw volume at 200 mg/kg administered 1 hr prior to carrageenan challenge measured after 3 hrs relative to control; type: functional
In short: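 Mice were fasted 2 h and placed in groups of five. Controls received saline i.p. Phenylbutazone was given at 100 mg/kg i.p., curcumin at 200 mg/kg i.p., and derivatives at 200 mg/kg. After 1 h, 0.1 mL of 1% carrageenan in saline was injected subplantar into the right hind paw. Paw volume was followed by plethysmometer for 3 h, and % inhibition was calculated as (Vc − Vt)/Vc × 100.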

HCT-116 = assay: Cytotoxicity against human HCT116 cells after 24 hrs by MTT assay; type: functional, cell-based
In short: (§1)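 The MTT assay seeded 5 × 10⁴ cells per well and grew them 24 h in RPMI 1640 with compound at 2.5–200 µM. Medium without cells was the blank and adriamycin the positive control. MTT was added for 4 h at 37 °C, formazan was solubilised, and absorbance was read at 570 nm. IC50 is the concentration that cuts viability 50% against untreated cells.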

QG-56 = assay: Cytotoxicity against human QG56 cells after 24 hrs by MTT assay; type: functional, cell-based; in short: as §1
HeLa = assay: Cytotoxicity against human HeLa cells after 24 hrs by MTT assay; type: functional, cell-based; in short: as §1
HepG2 = assay: Cytotoxicity against human HepG2 cells after 24 hrs by MTT assay; type: functional, cell-based; in short: as §1
Trichoderma viride [1] = assay: Antifungal activity against Trichoderma viride MTCC 1107 after 48 hrs; type: functional; details: MTCC 1107, 48 h
Trichoderma viride [2] = assay: Antifungal activity against Trichoderma viride MTCC 1107 assessed as zone of inhibition at 20 uM after 48 hrs by disc diffusion method; type: functional; details: MTCC 1107, 48 h, read-out: IZ
In short: (§2)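 Spores from 4-day potato dextrose agar cultures, suspended in sterile water at 1.5 × 10⁵ CFU/mL. 0.2 mL was spread on potato dextrose agar. 5 mm filter-paper discs soaked with test compound were laid on the lawn. Incubation was 48 h at 28 °C, then the inhibition zone was measured in mm. Fluconazole was the positive control and acetone the negative control.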

Trichoderma viride [3] = assay: Antifungal activity against Trichoderma viride MTCC 1107 assessed as zone of inhibition at 40 uM after 48 hrs by disc diffusion method; type: functional; details: MTCC 1107, 48 h, read-out: IZ; in short: as §2
Trichoderma viride [4] = assay: Antifungal activity against Trichoderma viride MTCC 1107 assessed as zone of inhibition at 80 uM after 48 hrs by disc diffusion method; type: functional; details: MTCC 1107, 48 h, read-out: IZ; in short: as §2
Curvularia lunata [5] = assay: Antifungal activity against Curvularia lunata MTCC 581 after 48 hrs; type: functional; details: MTCC 581, 48 h
Curvularia lunata [6] = assay: Antifungal activity against Curvularia lunata MTCC 581 assessed as zone of inhibition at 20 uM after 48 hrs by disc diffusion method; type: functional; details: MTCC 581, 48 h, read-out: IZ; in short: as §2
Curvularia lunata [7] = assay: Antifungal activity against Curvularia lunata MTCC 581 assessed as zone of inhibition at 40 uM after 48 hrs by disc diffusion method; type: functional; details: MTCC 581, 48 h, read-out: IZ; in short: as §2
Aspergillus flavus [8] = assay: Antifungal activity against Aspergillus flavus MTCC 1021 after 48 hrs; type: functional; details: MTCC 1021, 48 h
Curvularia lunata [9] = assay: Antifungal activity against Curvularia lunata MTCC 581 assessed as zone of inhibition at 80 uM after 48 hrs by disc diffusion method; type: functional; details: MTCC 581, 48 h, read-out: IZ; in short: as §2
Aspergillus flavus [10] = assay: Antifungal activity against Aspergillus flavus MTCC 1021 assessed as zone of inhibition at 20 uM after 48 hrs by disc diffusion method; type: functional; details: MTCC 1021, 48 h, read-out: IZ; in short: as §2
Aspergillus flavus [11] = assay: Antifungal activity against Aspergillus flavus MTCC 1021 assessed as zone of inhibition at 40 uM after 48 hrs by disc diffusion method; type: functional; details: MTCC 1021, 48 h, read-out: IZ; in short: as §2
Aspergillus flavus [12] = assay: Antifungal activity against Aspergillus flavus MTCC 1021 assessed as zone of inhibition at 80 uM after 48 hrs by disc diffusion method; type: functional; details: MTCC 1021, 48 h, read-out: IZ; in short: as §2
Aspergillus niger [13] = assay: Antifungal activity against Aspergillus niger MTCC 1108 after 48 hrs; type: functional; details: MTCC 1108, 48 h
Aspergillus niger [14] = assay: Antifungal activity against Aspergillus niger MTCC 1108 assessed as zone of inhibition at 20 uM after 48 hrs by disc diffusion method; type: functional; in short: as §2
Aspergillus niger [15] = assay: Antifungal activity against Aspergillus niger MTCC 1108 assessed as zone of inhibition at 40 uM after 48 hrs by disc diffusion method; type: functional; details: MTCC 1108, 48 h, read-out: IZ; in short: as §2
Aspergillus niger [16] = assay: Antifungal activity against Aspergillus niger MTCC 1108 assessed as zone of inhibition at 80 uM after 48 hrs by disc diffusion method; type: functional; details: MTCC 1108, 48 h, read-out: IZ; in short: as §2
Escherichia coli [17] = assay: Antimicrobial activity against Escherichia coli ATCC 35218 after 24 hrs by broth micro serial dilution method; type: functional; details: ATCC 35218, 24 h
In short: (§3)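 This was broth microdilution in autoclaved Mueller-Hinton broth. 150 µL of compound per well was serially diluted […], and 50 µL of test organism was added. Plates were incubated 24 h at 37 °C and optical density was read.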

Escherichia coli [18] = assay: Antimicrobial activity against Escherichia coli ATCC 35218 assessed as diameter of inhibition zone at 80 uM after 24 hrs by Kirby -Baur disc diffusion method; type: functional
In short: (§4)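 Kirby-Bauer disc diffusion was used. Acetone stocks (160 µM) were serially doubled down to 80, 40 and 20 µM. 4 µL of each went onto 5 mm sterile paper discs, which were dried 30 min at 50 °C. Inoculum was 1.5 × 10⁸ CFU/mL diluted to 3 × 10² CFU/mL, and 50 µL was spread on Mueller-Hinton agar. After 24 h at 37 °C the inhibition-zone diameter was measured. Ciprofloxacin served as positive control.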

Pseudomonas aeruginosa [19] = assay: Antimicrobial activity against Pseudomonas aeruginosa ATCC 15499 after 24 hrs by broth micro serial dilution method; type: functional; details: ATCC 15499, 24 h; in short: as §3
Pseudomonas aeruginosa [20] = assay: Antimicrobial activity against Pseudomonas aeruginosa ATCC 15499 assessed as diameter of inhibition zone at 80 uM after 24 hrs by Kirby -Baur disc diffusion method; type: functional; in short: as §4
Salmonella typhi [21] = assay: Antimicrobial activity against Salmonella typhi ATCC 23564 after 24 hrs by broth micro serial dilution method; type: functional; details: Salmonella enterica subsp. enterica serovar Typhi
Salmonella typhi [22] = assay: Antimicrobial activity against Salmonella typhi ATCC 23564 assessed as diameter of inhibition zone at 80 uM after 24 hrs by Kirby -Baur disc diffusion method; type: functional; details: Salmonella enterica subsp. enterica serovar Typhi
Bacillus cereus [23] = assay: Antimicrobial activity against Bacillus cereus MTCC 7350 after 24 hrs by broth micro serial dilution method; type: functional; details: MTCC 7350, 24 h; in short: as §3
Bacillus cereus [24] = assay: Antimicrobial activity against Bacillus cereus MTCC 7350 assessed as diameter of inhibition zone at 20 uM after 24 hrs by Kirby -Baur disc diffusion method; type: functional; in short: as §4
Bacillus cereus [25] = assay: Antimicrobial activity against Bacillus cereus MTCC 7350 assessed as diameter of inhibition zone at 40 uM after 24 hrs by Kirby -Baur disc diffusion method; type: functional; in short: as §4
Bacillus cereus [26] = assay: Antimicrobial activity against Bacillus cereus MTCC 7350 assessed as diameter of inhibition zone at 80 uM after 24 hrs by Kirby -Baur disc diffusion method; type: functional; details: MTCC 7350, 24 h, read-out: DIZ; in short: as §4
Staphylococcus aureus [27] = assay: Antimicrobial activity against Staphylococcus aureus ATCC 11632 after 24 hrs by broth micro serial dilution method; type: functional; details: ATCC 11632, 24 h; in short: as §3
Staphylococcus aureus [28] = assay: Antimicrobial activity against Staphylococcus aureus ATCC 11632 assessed as diameter of inhibition zone at 20 uM after 24 hrs by Kirby -Baur disc diffusion method; type: functional; in short: as §4
Staphylococcus aureus [29] = assay: Antimicrobial activity against Staphylococcus aureus ATCC 11632 assessed as diameter of inhibition zone at 40 uM after 24 hrs by Kirby -Baur disc diffusion method; type: functional; in short: as §4
Staphylococcus aureus [30] = assay: Antimicrobial activity against Staphylococcus aureus ATCC 11632 assessed as diameter of inhibition zone at 80 uM after 24 hrs by Kirby -Baur disc diffusion method; type: functional; details: ATCC 11632, 24 h, read-out: DIZ; in short: as §4

Row | SMILES | inhibition in vivo at 200 mg/kg (Mus musculus) [%] | IC50 (HCT-116) | IC50 (QG-56) [µM] | IC50 (HeLa) [µM] | IC50 (HepG2) [µM] | MIC (Trichoderma viride [1]) [µM] | zone of inhibition at 20 µM (Trichoderma viride [2]) [mm] | zone of inhibition at 40 µM (Trichoderma viride [3]) [mm] | zone of inhibition at 80 µM (Trichoderma viride [4]) [mm] | MIC (Curvularia lunata [5]) [µM] | zone of inhibition at 20 µM (Curvularia lunata [6]) [mm] | zone of inhibition at 40 µM (Curvularia lunata [7]) [mm] | MIC (Aspergillus flavus [8]) [µM] | zone of inhibition at 80 µM (Curvularia lunata [9]) [mm] | zone of inhibition at 20 µM (Aspergillus flavus [10]) [mm] | zone of inhibition at 40 µM (Aspergillus flavus [11]) [mm] | zone of inhibition at 80 µM (Aspergillus flavus [12]) [mm] | MIC (Aspergillus niger [13]) [µM] | zone of inhibition at 40 µM (Aspergillus niger [15]) [mm] | zone of inhibition at 80 µM (Aspergillus niger [16]) [mm] | also measured
1 | COc1ccc(NS(=O)(=O)c2ccc(/N=N/C(C(=O)/C=C/c3ccc(O)c(OC)c3)=C(O)\C=C\c3ccc(O)c(OC)c3)cc2)nn1 | 29 | Not Active | > 100 | 100 | > 100 | 20 (≈ 13.2 µg/mL) | 12 | 16 | 19 | 20 (≈ 13.2 µg/mL) | 12 | 16 | 40 (≈ 26.4 µg/mL) | 19 | 11 | 12 | 15 | > 80 | 9 | 12 | inhibition zone (IZ) (Aspergillus niger [14]): inactive; MIC (Escherichia coli [17]): > 80 µM; diameter of the inhibition zone (DIZ) (Escherichia coli [18]): inactive; MIC (Pseudomonas aeruginosa [19]): > 80 µM; diameter of the inhibition zone (DIZ) (Pseudomonas aeruginosa [20]): inactive; MIC (Salmonella typhi [21]): inactive; diameter of the inhibition zone (DIZ) (Salmonella typhi [22]): inactive; MIC (Bacillus cereus [23]): > 80 µM; diameter of the inhibition zone (DIZ) (Bacillus cereus [24]): inactive; diameter of the inhibition zone (DIZ) (Bacillus cereus [25]): inactive; zone of inhibition at 80 µM (Bacillus cereus [26]): 9 mm; MIC (Staphylococcus aureus [27]): > 80 µM; diameter of the inhibition zone (DIZ) (Staphylococcus aureus [28]): inactive; zone of inhibition at 40 µM (Staphylococcus aureus [29]; ATCC 11632, 24 h, read-out: DIZ): 9 mm; zone of inhibition at 80 µM (Staphylococcus aureus [30]): 11 mm
2 | COc1cc(/C=C/C(=O)C(/N=N/c2ccc(S(=O)(=O)Nc3nc(C)cc(C)n3)cc2)=C(O)/C=C/c2ccc(O)c(OC)c2)ccc1O | 33.8 | Not Active | 100 | 50 | > 100 | 20 (≈ 13.2 µg/mL) | 18 | 19 | 22 | 20 (≈ 13.2 µg/mL) | 18 | 19 | 40 (≈ 26.3 µg/mL) | 22 | 11 | 13 | 14 | 40 (≈ 26.3 µg/mL) | 12 | 14 | zone of inhibition at 20 µM (Aspergillus niger [14]; MTCC 1108, 48 h, read-out: IZ): 9 mm; MIC (Escherichia coli [17]): > 80 µM; diameter of the inhibition zone (DIZ) (Escherichia coli [18]): inactive; MIC (Pseudomonas aeruginosa [19]): > 80 µM; diameter of the inhibition zone (DIZ) (Pseudomonas aeruginosa [20]): inactive; MIC (Salmonella typhi [21]): inactive; diameter of the inhibition zone (DIZ) (Salmonella typhi [22]): inactive; MIC (Bacillus cereus [23]): > 80 µM; diameter of the inhibition zone (DIZ) (Bacillus cereus [24]): inactive; diameter of the inhibition zone (DIZ) (Bacillus cereus [25]): inactive; zone of inhibition at 80 µM (Bacillus cereus [26]): 11 mm; MIC (Staphylococcus aureus [27]): > 80 µM; diameter of the inhibition zone (DIZ) (Staphylococcus aureus [28]): inactive; diameter of the inhibition zone (DIZ) (Staphylococcus aureus [29]): inactive; zone of inhibition at 80 µM (Staphylococcus aureus [30]): 10 mm
